Activity calls are given as the source filed them. The rule behind the calls is not given here.
Experiments:
Format in all cases: functional, cell-based
[1] = test system: T-cell; assay: Induction of IFN-gamma production in C57BL/6 mouse natural killer T cells after 48 hrs by cytometric bead array
Method in brief: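 Spleen cells (about 4 × 10⁵) from female C57BL/6 mice aged 6–8 weeks, in RPMI 1640 with 10% heat-inactivated FCS, glutamine, antibiotics and Hepes, at 37 °C in 5% CO₂. Cells were stimulated with glycolipid at 2, 20 or 200 ng/mL for 48 h. Supernatant IFN-γ was measured by cytometric bead array on FACS against a kit standard curve. Mean of three wells.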

[2] = test system: T-cell; assay: Induction of IL13 production in C57BL/6 mouse natural killer T cells after 48 hrs by cytometric bead array
Method in brief: (§1)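 Spleen cells (approx. 4 × 10⁵) from female C57BL/6 mice aged 6–8 weeks were cultured 48 h at 37 °C in humidified 5% CO₂. Medium was RPMI 1640 with 10% heat-inactivated FCS, 2 mM L-glutamine, penicillin/streptomycin and 10 mM Hepes, plus glycolipid at 2, 20 or 200 ng/mL. Supernatant IFN-γ, IL-4 and IL-13 were read by cytometric bead array with PE detection, interpolated from standard curves. Values are means of three wells.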

[3] = test system: T-cell; assay: Induction of IL4 production in C57BL/6 mouse natural killer T cells after 48 hrs by cytometric bead array; method in brief: as §1
[4] = test system: T-cell; assay: Induction of IFN-gamma production in C57BL/6 mouse natural killer T cells upto 200 ng/ml after 48 hrs by cytometric bead array relative to KRN7000; method in brief: as §1
[5] = test system: T-cell; assay: Induction of IL4 production in C57BL/6 mouse natural killer T cells at 2 ng/ml after 48 hrs by cytometric bead array; method in brief: as §1
[6] = test system: T-cell; assay: Induction of IL13 production in C57BL/6 mouse natural killer T cells at 2 ng/ml after 48 hrs by cytometric bead array; method in brief: as §1

| SMILES | Activity [1] | Activity [2] | Activity [3] | Activity [4] | Activity [5] | Activity [6] |
| --- | --- | --- | --- | --- | --- | --- |
| CCCCCCCCCCCCCC[C@@H](O)[C@@H](O)[C@H](CC[C@H]1O[C@H](CO)[C@H](O)[C@H](O)[C@H]1O)NS(=O)(=O)c1ccc(C)cc1 | inactive | inactive | inactive |  |  |  |
| CCCCCCCCCCCCCCCCCCCCCCCCCC(=O)N[C@@H](CO[C@H]1O[C@H](CO)[C@H](O)[C@H](O)[C@H]1O)[C@H](O)[C@H](O)CCCCCCCCCCCCCC |  | Active | Active |  |  |  |
| CCCCCCCCCCCCCCCCCC(=O)N[C@@H](CO[C@H]1O[C@H](CO)[C@H](O)[C@H](O)[C@H]1O)[C@H](O)[C@H](O)CCCCCCCCCCCCCC | Active |  |  |  |  |  |
| CCCCCCCCCCCCCC[C@@H](O)[C@@H](O)[C@H](CO[C@H]1O[C@H](CO)[C@H](O)[C@H](O)[C@H]1O)NS(=O)(=O)c1cccc(C)c1 |  | Active | Active | inactive |  |  |
| CCCCCCCCCCCCCC[C@@H](O)[C@@H](O)[C@H](CO[C@H]1O[C@H](CO)[C@H](O)[C@H](O)[C@H]1O)NS(=O)(=O)c1ccc(OC)cc1 |  | Active | Active | inactive |  |  |
| CCCCCCCCCCCCCC[C@@H](O)[C@@H](O)[C@H](CO[C@H]1O[C@H](CO)[C@H](O)[C@H](O)[C@H]1O)NS(=O)(=O)c1ccc(NC(C)=O)cc1 |  | Active | Active | inactive | Active | Active |
| CCCCCCCCCCCCCCCCCCCCCCCC(=O)N[C@@H](CO[C@H]1O[C@H](CO)[C@H](O)[C@H](O)[C@H]1O)[C@H](O)[C@H](O)CCCCC |  | Active | Active |  |  |  |
| CCCCCCCCCCCCCC[C@@H](O)[C@@H](O)[C@H](CO[C@H]1O[C@H](CO)[C@H](O)[C@H](O)[C@H]1O)NS(=O)(=O)c1ccc(C)cc1 |  | Active | Active | inactive |  |  |
| CCCCCCCCCCCCCC[C@@H](O)[C@@H](O)[C@H](CO[C@H]1O[C@H](CO)[C@H](O)[C@H](O)[C@H]1O)NS(=O)(=O)c1ccccc1C |  | Active | Active | inactive |  |  |
| CCCCCCCCCCCCCC[C@@H](O)[C@@H](O)[C@H](CO[C@H]1O[C@H](CO)[C@H](O)[C@H](O)[C@H]1O)NC(=O)c1ccc(C)cc1 | inactive |  |  |  |  |  |
| CCCCCCCCCCCCCC[C@@H](O)[C@@H](O)[C@H](CO[C@H]1O[C@H](CO)[C@H](O)[C@H](O)[C@H]1O)NS(=O)(=O)c1cccc2ccccc12 |  | Active | Active | inactive |  |  |
| CCCCCCCCCCCCCCCCS(=O)(=O)N[C@@H](CO[C@H]1O[C@H](CO)[C@H](O)[C@H](O)[C@H]1O)[C@H](O)[C@H](O)CCCCCCCCCCCCCC |  |  |  | inactive |  |  |
| CCCCCCCCCCCCCC[C@@H](O)[C@@H](O)[C@H](CO[C@H]1O[C@H](CO)[C@H](O)[C@H](O)[C@H]1O)NS(=O)(=O)c1ccc(-c2ccccc2)cc1 |  | Active | Active | inactive |  |  |

From ChEMBL document CHEMBL1144229, “RCAI-17, 22, 24-26, 29, 31, 34-36, 38-40, and 88, the analogs of KRN7000 with a sulfonamide linkage: their synthesis and bioactivity for mouse natural killer T cells to produce Th2-biased cytokines” (Bioorg Med Chem, 2008)
